Assays:
Type in all cases: functional
K562 = assay: Cytotoxicity against human K562 cells after 48 hrs by SRB assay; conditions: K562, 48 h
Procedure, shortened: (§1)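 NCI-60 human tumour cell panel screen, second stage, run by the NCI Developmental Therapeutics Program. Compounds were tested at five concentrations (0.01, 0.1, 1, 10 and 100 μM). Percentage growth was plotted against log10 concentration for each cell line. GI50, TGI and LC50 were taken from these dose-response curves.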

MOLT-4 = assay: Cytotoxicity against human MOLT4 cells after 48 hrs by SRB assay; conditions: MOLT-4, 48 h
Procedure, shortened: (§2)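 Second-stage NCI-60 panel run by the NCI Developmental Therapeutics Program, covering nine tumour subpanels. Five concentrations were tested: 0.01, 0.1, 1, 10 and 100 μM. Percentage growth at each level was plotted against log10 drug concentration. GI50, TGI and LC50 were read from these dose-response curves. Subpanel MID values were divided into the full-panel MID to give selectivity ratios.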

SR = assay: Cytotoxicity against human SR cells after 48 hrs by SRB assay
Procedure, shortened: (§3)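 NCI-60 five-dose study run by NCI DTP at 0.01, 0.1, 1, 10 and 100 µM. Percentage growth at each level was plotted against log10 concentration for each line, and GI50, TGI and LC50 were read from the dose-response curves.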

A549 = assay: Cytotoxicity against human A549 cells after 48 hrs by SRB assay; conditions: A549, 48 h; procedure, shortened: as §1
HOP-62 = assay: Cytotoxicity against human HOP62 cells after 48 hrs by SRB assay; conditions: HOP-62, 48 h; procedure, shortened: as §1
NCI-H460 = assay: Cytotoxicity against human NCI-H460 cells after 48 hrs by SRB assay; conditions: NCI-H460, 48 h; procedure, shortened: as §2
COLO 205 = assay: Cytotoxicity against human COLO205 cells after 48 hrs by SRB assay; conditions: COLO 205, 48 h; procedure, shortened: as §1
HCC 2998 = assay: Cytotoxicity against human HCC2998 cells after 48 hrs by SRB assay; conditions: HCC 2998, 48 h; procedure, shortened: as §1
HT-29 = assay: Cytotoxicity against human HT-29 cells after 48 hrs by SRB assay; conditions: HT-29, 48 h; procedure, shortened: as §1
KM12 = assay: Cytotoxicity against human KM12 cells after 48 hrs by SRB assay; conditions: KM12, 48 h; procedure, shortened: as §1
SF-295 = assay: Cytotoxicity against human SF295 cells after 48 hrs by SRB assay; conditions: SF-295, 48 h; procedure, shortened: as §2
SF-539 = assay: Cytotoxicity against human SF539 cells after 48 hrs by SRB assay; conditions: SF-539, 48 h; procedure, shortened: as §2
LOX IMVI = assay: Cytotoxicity against human LOXIMVI cells after 48 hrs by SRB assay; conditions: for CC50: read-out: LC50 (the source's name); procedure, shortened: as §1
Malme-3M = assay: Cytotoxicity against human MALME-3M cells after 48 hrs by SRB assay; procedure, shortened: as §1
IGROV-1 = assay: Cytotoxicity against human IGROV1 cells after 48 hrs by SRB assay; conditions: IGROV-1, 48 h; procedure, shortened: as §1
OVCAR-8 = assay: Cytotoxicity against human OVCAR8 cells after 48 hrs by SRB assay; conditions: OVCAR-8, 48 h; for CC50: read-out: LC50 (the source's name); procedure, shortened: as §2
NCI/ADR-RES = assay: Cytotoxicity against human NCI/ADR-RES cells after 48 hrs by SRB assay; procedure, shortened: as §2
SK-OV-3 = assay: Cytotoxicity against human SKOV3 cells after 48 hrs by SRB assay; conditions: SK-OV-3, 48 h; procedure, shortened: as §2
786-0 = assay: Cytotoxicity against human 786-0 cells after 48 hrs by SRB assay; conditions: 786-0, 48 h; procedure, shortened: as §1
RXF 393 = assay: Cytotoxicity against human RXF393 cells after 48 hrs by SRB assay; conditions: RXF 393, 48 h; procedure, shortened: as §2
SN12C = assay: Cytotoxicity against human SN12C cells after 48 hrs by SRB assay; conditions: for CC50: read-out: LC50 (the source's name); procedure, shortened: as §2
TK-10 = assay: Cytotoxicity against human TK10 cells after 48 hrs by SRB assay; conditions: TK-10, 48 h; procedure, shortened: as §3
UO-31 = assay: Cytotoxicity against human UO31 cells after 48 hrs by SRB assay; conditions: UO-31, 48 h; procedure, shortened: as §3
MCF7 = assay: Cytotoxicity against human MCF7 cells after 48 hrs by SRB assay; conditions: MCF7, 48 h; procedure, shortened: as §1
MDA-MB-231 = assay: Cytotoxicity against human MDA-MB-231 cells after 48 hrs by SRB assay; conditions: MDA-MB-231, 48 h; procedure, shortened: as §2
[1] = Cytotoxicity against human Hs578T cells after 48 hrs by SRB assay; conditions: Hs-578T; procedure, shortened: as §1
T47D = assay: Cytotoxicity against human T47D cells after 48 hrs by SRB assay; procedure, shortened: as §3
[2] = Cytotoxicity against human non-small cell lung cancer cells assessed as growth inhibition after 48 hrs by SRB assay; conditions: Cancer cell lines
Procedure, shortened: (§4)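 Values come from the NCI-60 five-dose panel (0.01–100 µM). The subpanel MID is the mean GI50 over the lines of that tumour subpanel. The selectivity ratio is the full-panel MID divided by the subpanel MID; 3–6 is rated moderate and >6 high.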

[3] = Cytotoxicity against human melanoma cells assessed as growth inhibition after 48 hrs by SRB assay; conditions: Melanoma cell; procedure, shortened: as §4
[4] = Cytotoxicity against human breast cancer cells assessed as growth inhibition after 48 hrs by SRB assay; conditions: Cancer cell lines; procedure, shortened: as §4
ACHN = assay: Cytotoxicity against human ACHN cells after 48 hrs by SRB assay; procedure, shortened: as §1

O=C1c2ccccc2C(=O)c2c1cc(SCc1ccccc1)c1nsnc21
GI50 (K562): 1.47 µM
LC50 (K562): > 50 µM
TGI (K562): 6.5 µM
GI50 (MOLT-4): 1.2 µM
LC50 (MOLT-4): > 50 µM
TGI (MOLT-4): 3.62 µM
GI50 (SR): 1.99 µM
LC50 (SR): > 50 µM
TGI (SR): 13.1 µM
GI50 (A549): > 50 µM
LC50 (concentration killing 50% of cells) (A549): > 50 µM
TGI (A549): > 50 µM
GI50 (HOP-62): 10.7 µM
LC50 (HOP-62): 30.4 µM
TGI (HOP-62): 13.6 µM
GI50 (NCI-H460): > 50 µM
LC50 (concentration killing 50% of cells) (NCI-H460): 32.8 µM
TGI (NCI-H460): 16.8 µM
GI50 (COLO 205): 35.5 µM
LC50 (COLO 205): > 50 µM
TGI (COLO 205): > 50 µM
GI50 (HCC 2998): > 50 µM
LC50 (HCC 2998): > 50 µM
TGI (HCC 2998): > 50 µM
GI50 (HT-29): > 50 µM
LC50 (HT-29): > 50 µM
TGI (HT-29): > 50 µM
GI50 (KM12): 19.5 µM
LC50 (concentration killing 50% of cells) (KM12): > 50 µM
TGI (KM12): > 50 µM
GI50 (SF-295): > 50 µM
LC50 (SF-295): > 50 µM
TGI (SF-295): > 50 µM
GI50 (SF-539): 10.5 µM
LC50 (SF-539): 38.9 µM
TGI (SF-539): 20.2 µM
GI50 (LOX IMVI): 5.68 µM
TGI (LOX IMVI): 12.8 µM
CC50 (LOX IMVI): 29.1 µM
GI50 (Malme-3M): 11 µM
LC50 (Malme-3M): 44.6 µM
TGI (Malme-3M): 22.2 µM
GI50 (IGROV-1): 6.06 µM
LC50 (IGROV-1): 38.9 µM
TGI (IGROV-1): 15.4 µM
GI50 (OVCAR-8): 3.5 µM
TGI (OVCAR-8): 25.8 µM
CC50 (OVCAR-8): > 50 µM
GI50 (NCI/ADR-RES): 12.9 µM
LC50 (concentration killing 50% of cells) (NCI/ADR-RES): > 50 µM
TGI (NCI/ADR-RES): > 50 µM
GI50 (SK-OV-3): 13.7 µM
LC50 (SK-OV-3): > 50 µM
TGI (SK-OV-3): 18.5 µM
GI50 (786-0): 12.3 µM
LC50 (concentration killing 50% of cells) (786-0): > 50 µM
TGI (786-0): 25.4 µM
GI50 (RXF 393): 7.2 µM
LC50 (concentration killing 50% of cells) (RXF 393): 27.4 µM
TGI (RXF 393): 14 µM
GI50 (SN12C): 7.16 µM
TGI (SN12C): 14.5 µM
CC50 (SN12C): 29.3 µM
GI50 (TK-10): 32 µM
LC50 (concentration killing 50% of cells) (TK-10): > 50 µM
TGI (TK-10): > 50 µM
GI50 (UO-31): 7.83 µM
LC50 (UO-31): 43.5 µM
TGI (UO-31): 18.5 µM
GI50 (MCF7): 8.33 µM
LC50 (concentration killing 50% of cells) (MCF7): 34.7 µM
TGI (MCF7): 17 µM
GI50 (MDA-MB-231): 5.14 µM
LC50 (concentration killing 50% of cells) (MDA-MB-231): 34.8 µM
TGI (MDA-MB-231): 13.4 µM
GI50 [1]: 17.3 µM
LC50 [1]: > 50 µM
TGI [1]: > 50 µM
GI50 (T47D): 1.16 µM
LC50 (concentration killing 50% of cells) (T47D): 42.9 µM
TGI (T47D): 5.29 µM
GI50 [2]: 9.57 µM
GI50 [3]: 10.6 µM
GI50 [4]: 8 µM

O=C1c2ccccc2C(=O)c2c1cc(Sc1ccccc1Br)c1nsnc21
GI50 (K562): 18.5 µM
LC50 (K562): > 50 µM
TGI (K562): > 50 µM
GI50 (MOLT-4): 7.21 µM
LC50 (MOLT-4): > 50 µM
TGI (MOLT-4): 41.2 µM
GI50 (SR): 17 µM
LC50 (SR): > 50 µM
TGI (SR): > 50 µM
GI50 (A549): > 50 µM
LC50 (concentration killing 50% of cells) (A549): > 50 µM
TGI (A549): > 50 µM
GI50 (HOP-62): 13.3 µM
LC50 (HOP-62): > 50 µM
TGI (HOP-62): 30.4 µM
GI50 (NCI-H460): 36.1 µM
LC50 (concentration killing 50% of cells) (NCI-H460): > 50 µM
TGI (NCI-H460): > 50 µM
GI50 (COLO 205): > 50 µM
LC50 (COLO 205): > 50 µM
TGI (COLO 205): > 50 µM
GI50 (HCC 2998): > 50 µM
LC50 (HCC 2998): > 50 µM
TGI (HCC 2998): > 50 µM
GI50 (HT-29): > 50 µM
LC50 (HT-29): > 50 µM
TGI (HT-29): > 50 µM
GI50 (KM12): 41.9 µM
LC50 (concentration killing 50% of cells) (KM12): > 50 µM
TGI (KM12): > 50 µM
GI50 (SF-295): 40.6 µM
LC50 (SF-295): > 50 µM
TGI (SF-295): > 50 µM
GI50 (SF-539): 10.3 µM
LC50 (SF-539): 40.5 µM
TGI (SF-539): 20.5 µM
GI50 (LOX IMVI): 12.6 µM
TGI (LOX IMVI): > 50 µM
CC50 (LOX IMVI): > 50 µM
GI50 (Malme-3M): 16.8 µM
LC50 (Malme-3M): > 50 µM
TGI (Malme-3M): 40.2 µM
GI50 (IGROV-1): 19.1 µM
LC50 (IGROV-1): > 50 µM
GI50 (OVCAR-8): 11.1 µM
TGI (OVCAR-8): > 50 µM
CC50 (OVCAR-8): > 50 µM
GI50 (NCI/ADR-RES): 10.4 µM
LC50 (concentration killing 50% of cells) (NCI/ADR-RES): > 50 µM
TGI (NCI/ADR-RES): 36.9 µM
GI50 (SK-OV-3): 21 µM
LC50 (SK-OV-3): > 50 µM
TGI (SK-OV-3): > 50 µM
GI50 (786-0): 11.2 µM
LC50 (concentration killing 50% of cells) (786-0): > 50 µM
TGI (786-0): 29.7 µM
GI50 (ACHN): 12.8 µM
LC50 (ACHN): > 50 µM
TGI (ACHN): 32.5 µM
GI50 (RXF 393): 9.14 µM
LC50 (concentration killing 50% of cells) (RXF 393): 42.2 µM
TGI (RXF 393): 19.6 µM
GI50 (SN12C): 10.5 µM
TGI (SN12C): 39.7 µM
CC50 (SN12C): > 50 µM
GI50 (TK-10): 29.7 µM
LC50 (concentration killing 50% of cells) (TK-10): > 50 µM
TGI (TK-10): > 50 µM
GI50 (UO-31): 14.9 µM
LC50 (UO-31): > 50 µM
TGI (UO-31): > 50 µM
GI50 (MCF7): 7.28 µM
LC50 (concentration killing 50% of cells) (MCF7): 37.8 µM
TGI (MCF7): 16.6 µM
GI50 (MDA-MB-231): 7.52 µM
LC50 (concentration killing 50% of cells) (MDA-MB-231): > 50 µM
TGI (MDA-MB-231): 37.3 µM
GI50 [1]: 17.8 µM
LC50 [1]: > 50 µM
TGI [1]: > 50 µM
GI50 (T47D): 3.7 µM
LC50 (concentration killing 50% of cells) (T47D): > 50 µM
TGI (T47D): 18.3 µM
GI50 [2]: 19.3 µM
GI50 [3]: 12.9 µM
GI50 [4]: 9.62 µM
